Experimental data taken from ChEMBL document CHEMBL5647693, “Molecular basis underlying resistance to Mps1/TTK inhibitors” (Oncogene, 2016).
Activity calls are given as the source filed them. The calls are words filed in the database; no cut-off is given here.

How the values were obtained:
[1] = tested on: HeLa; assay: Antiproliferative activity against human HeLa cells harboring Mps1 I598F mutant assessed as change in Mps1 expression level by Western blot analysis; format: functional, cell-based
Method in brief: (§1)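 Lysis in Tris/HCl pH 7.5 with 150 mM NaCl, 1% Triton X-100, DTT, EDTA, phosphatase and protease inhibitors. SDS-PAGE, transfer to nitrocellulose, block in 4% BSA 0.5 h at room temperature, primary antibody (Mps1-NT) overnight at 4 °C, secondary 1:2000 for 1 h, ECL chemiluminescence detection.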

[2] = tested on: HCT-116; assay: Antiproliferative activity against human HCT-116 cells harboring Mps1 C604Y-A mutant assessed as change in Mps1 expression level by Western blot analysis; format: functional, cell-based; method in brief: as §1
[3] = tested on: U2OS; assay: Induction of mitotic arrest in human U2OS cells harboring LAP-Mps1 I598F mutant assessed as maintain in checkpoint-dependent arrest at 100 nM incubated for 16 hrs in the presence of nocodazole; format: functional, cell-based
Method in brief: (§2)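 About 10 000 cells per 96-well plated on day 0. On day 1, nocodazole (200 ng/ml) plus Cpd-5 at various concentrations added for 16 h. Fixed in 5% formaldehyde, stained for phospho-histone H3-Ser10 and DAPI, up to nine images per well (~3000 cells). Mitotic index = pH3S10-positive/DAPI-positive cells, normalized; three independent experiments.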

[4] = tested on: HeLa; assay: Induction of mitotic arrest in human HeLa cells assessed as depletion in KNL1 phosphorylation at 50 to 100 nM by immunostaining method; format: functional, cell-based; conditions: dose 50-100 nM
Method in brief: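 HeLa cells given DMSO, 50 or 100 nM Cpd-5, immunostained for phospho-KNL1 (MELT13/17) and CREST, DNA with DAPI. Kinetochore ph-KNL1/CREST fluorescence intensity ratios from 200 kinetochores per condition.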

[5] = tested on: HeLa; assay: Induction of mitotic arrest in human HeLa cells harboring Mps1 C604Y mutant assessed as initiating anaphase at 200 nM and measured after nuclear envelope breakdown; format: functional, cell-based
[6] = tested on: HeLa; assay: Induction of mitotic arrest in human HeLa cells expressing histone H2B-YFP assessed as chromosome misalignment at 50 to 100 nM incubated for 16 hrs by time-lapse microscopy relative to control; format: functional; conditions: dose 50-100 nM
Method in brief: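 HeLa H2B-YFP cells imaged live at 37 °C in L-15 after DMSO or 50/100 nM Cpd-5. Anaphases scored for missegregation as mild (up to 3 chromosomes) or severe (>3 chromosomes), 50 cells per condition.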

[7] = tested on: U2OS; assay: Induction of mitotic arrest in human U2OS cells harboring LAP-Mps1 531M mutant assessed as maintain in checkpoint-dependent arrest at 100 nM incubated for 16 hrs in the presence of nocodazole; format: functional, cell-based; method in brief: as §2
[8] = tested on: HCT-116; assay: Inhibition of colony formation in human HCT-116 cells harboring Mps1 C604Y-A mutant assessed as cell survival at 60 nM incubated for 14 days by crystal violet staining based colony formation assay; format: functional; conditions: time 14.0 day
Method in brief: (§3)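 About 500–600 cells per 6-well plated on day 0, Cpd-5 added day 1 at 60 nM, colonies grown to day 14. Fixed 10 min in 96% methanol, stained with 0.1% crystal violet, scanned and analysed. Parental and drug-selected clones tested side by side.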

[9] = tested on: HeLa; assay: Induction of mitotic arrest in human HeLa cells assessed as decrease in average mitotic time with severe seggregation errors at 100 nM relative to control; set-up: scale not given: the % may be the effect or the level left
[10] = tested on: HeLa; assay: Induction of mitotic arrest in human HeLa cells harboring Mps1 C604F mutant assessed as initiating anaphase at 200 nM and measured after nuclear envelope breakdown; format: functional, cell-based
[11] = tested on: DLD-1; assay: Induction of mitotic arrest in human DLD-1 cells harboring Mps1 S611R mutant assessed as mitotic index at 200 to 400 nM incubated for 16 hrs in the presence of nocodazole; format: functional, cell-based; conditions: dose 200-400 nM; method in brief: as §2
[12] = tested on: HeLa; assay: Inhibition of colony formation in human HeLa cells harboring Mps1 C604Y mutant at 80 nM incubated for 14 days in the presence of oligonucleotide by crystal violet staining based colony formation assay; format: functional, cell-based; conditions: time 14.0 day
Method in brief: (§4)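 HeLa (1 × 10^6) transfected with mock, a 100-bp repair oligonucleotide alone, or oligonucleotide plus pX330 Cas9/Mps1-targeting gRNA. Selected with 80 nM Cpd-5 for 14 days in 10-cm plates, then stained with crystal violet.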

[13] = tested on: HCT-116; assay: cells; format: functional, cell-based; conditions: Homo sapiens, HCT-116, 120 h
[14] = organism: Homo sapiens; assay: Inhibition of recombinant Mps1 I598F mutant (unknown origin) assessed as KNL1 phosphorylation level incubated for 10 min by Western blot analysis
[15] = tested on: HCT-116; assay: Antiproliferative activity against human HCT-116 cells harboring Mps1 C604Y-B mutant assessed as change in Mps1 expression level by Western blot analysis; format: functional, cell-based; method in brief: as §1
[16] = tested on: U2OS; assay: Induction of mitotic arrest in human U2OS cells harboring LAP-Mps1 C604Y mutant assessed as maintain in checkpoint-dependent arrest at 100 nM incubated for 16 hrs in the presence of nocodazole; format: functional, cell-based; method in brief: as §2
[17] = tested on: U2OS; assay: cells; format: functional, cell-based; conditions: Homo sapiens, 120 h
[18] = organism: Homo sapiens; assay: Inhibition of recombinant Mps1 C604Y mutant (unknown origin) assessed as KNL1 phosphorylation level incubated for 10 min by Western blot analysis
[19] = tested on: HCT-116; assay: Induction of mitotic arrest in human HCT-116 cells harboring Mps1 C604Y mutant assessed as mitotic index at 200 to 400 nM incubated for 16 hrs in the presence of nocodazole; format: functional, cell-based; conditions: dose 200-400 nM; method in brief: as §2
[20] = tested on: HeLa; assay: Inhibition of colony formation in human HeLa cells harboring wild-type Mps1 assessed as cell survival at 60 nM incubated for 14 days by crystal violet staining based colony formation assay; format: functional; conditions: time 14.0 day; method in brief: as §3
[21] = tested on: DLD-1; assay: Inhibition of colony formation in human DLD-1 cells harboring Mps1 S611R mutant assessed as cell survival at 60 nM incubated for 14 days by crystal violet staining based colony formation assay; format: functional; conditions: time 14.0 day; method in brief: as §3
[22] = tested on: HCT-116; assay: Antiproliferative activity against human HCT-116 cells harboring Mps1 531M mutant assessed as change in Mps1 expression level by Western blot analysis; format: functional, cell-based; method in brief: as §1
[23] = tested on: HeLa; assay: Induction of mitotic arrest in human HeLa cells harboring Mps1-C604F mutant assessed as decrease in average mitotic time with most mild seggregation errors at 200 nM; format: functional, cell-based
[24] = tested on: DLD-1; assay: cells; format: functional, cell-based; conditions: Homo sapiens, DLD-1, 120 h
[25] = tested on: HeLa; assay: Induction of mitotic arrest in human HeLa cells harboring Mps1-C604F mutant assessed as […] in average mitotic time with severe seggregation at 400 nM relative to control; format: functional
[26] = organism: Homo sapiens; assay: Inhibition of recombinant Mps1 531M mutant (unknown origin) assessed as KNL1 phosphorylation level incubated for 10 min by Western blot analysis
[27] = organism: Homo sapiens; assay: Inhibition of recombinant Mps1 S611R mutant (unknown origin) assessed as KNL1 phosphorylation level incubated for 10 min by Western blot analysis
[28] = tested on: DLD-1; assay: Antiproliferative activity against human DLD-1 cells harboring Mps1 S611R mutant assessed as change in Mps1 expression level by Western blot analysis; format: functional, cell-based; method in brief: as §1
[29] = tested on: HCT-116; assay: Inhibition of colony formation in human HCT-116 cells harboring wild-type Mps1 assessed as cell survival at 60 nM incubated for 14 days by crystal violet staining based colony formation assay; format: functional; conditions: time 14.0 day; method in brief: as §3
[30] = tested on: HCT-116; assay: Induction of mitotic arrest in human HCT-116 cells harboring Mps1 I531M mutant assessed as mitotic index at 200 to 400 nM incubated for 16 hrs in the presence of nocodazole; format: functional, cell-based; conditions: dose 200-400 nM; method in brief: as §2
[31] = tested on: HeLa; assay: Inhibition of colony formation in human HeLa cells harboring Mps1 C604Y mutant at 80 nM incubated for 14 days in the presence of oligonucleotide and Cas9/gRNA by crystal violet staining based colony formation assay; format: functional, cell-based; conditions: time 14.0 day; method in brief: as §4
[32] = tested on: HCT-116; assay: Inhibition of colony formation in human HCT-116 cells harboring Mps1 531M mutant assessed as cell survival at 60 nM incubated for 14 days by crystal violet staining based colony formation assay; format: functional; conditions: time 14.0 day; method in brief: as §3
[33] = tested on: HCT-116; assay: Induction of mitotic arrest in human HCT-116 cells assessed as decrease in mitotic index at 30 nM incubated for 16 hrs; format: functional; set-up: scale not given: the % may be the effect or the level left; method in brief: as §2
[34] = tested on: U2OS; assay: Induction of mitotic arrest in human U2OS cells harboring LAP-Mps1 S611R mutant assessed as maintain in checkpoint-dependent arrest at 100 nM incubated for 16 hrs in the presence of nocodazole; format: functional, cell-based; method in brief: as §2
[35] = tested on: HCT-116; assay: Inhibition of colony formation in human HCT-116 cells harboring Mps1 C604Y-B mutant assessed as cell survival at 60 nM incubated for 14 days by crystal violet staining based colony formation assay; format: functional; conditions: time 14.0 day; method in brief: as §3
[36] = tested on: HeLa; assay: Induction of mitotic arrest in human HeLa cells expressing histone H2B-YFP assessed as initiating anaphase at 50 to 100 nM incubated for 16 hrs and measured within 15 min after nuclear envelope breakdown by time-lapse microscopy relative to control; format: functional; conditions: dose 50-100 nM, time 975 min, 16.25 h
Method in brief: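 Live imaging of HeLa H2B-YFP cells in L-15 medium at 37 °C after DMSO or 50/100 nM Cpd-5, no nocodazole. Time from nuclear envelope breakdown to anaphase onset recorded for 50 cells per condition; cumulative anaphase-onset percentage and mean mitotic duration.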

[37] = tested on: HCT-116; assay: Inhibition of colony formation in human HCT-116 cells harboring Mps1 C604Y-B mutant assessed as cell survival incubated for 5 days crystal violet staining based colony formation assay; format: functional; conditions: HCT-116, 120 h
Method in brief: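 Cells (~1500 per well, 96-well format) seeded day 0; inhibitor added day 1 over a range of concentrations; on day 6 fixed 10 min in 96% methanol, stained with 0.1% crystal violet, washed, scanned and quantified. Grown in DMEM with 6% FCS, penicillin-streptomycin, 2 mM L-glutamine. Survival relative to untreated; IC50 from curve fit, average of three independent experiments.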

[38] = tested on: HeLa; assay: cells; format: functional, cell-based; conditions: Homo sapiens, 120 h
[39] = tested on: HeLa; assay: Induction of mitotic arrest in human HeLa cells harboring Mps1-C604F mutant assessed as decrease in average mitotic time with mis seggregation at 200 nM relative to control; format: functional; set-up: scale not given: the % may be the effect or the level left
[40] = tested on: HeLa; assay: Inhibition of colony formation in human HeLa cells harboring Mps1 I598F mutant assessed as cell survival at 60 nM incubated for 14 days by crystal violet staining based colony formation assay; format: functional; conditions: time 14.0 day; method in brief: as §3
[41] = tested on: DLD-1; assay: Induction of mitotic arrest in human DLD-1 cells assessed as decrease in mitotic index at 30 nM incubated for 16 hrs; format: functional; set-up: scale not given: the % may be the effect or the level left; method in brief: as §2
[42] = tested on: U2OS; assay: Inhibition of colony formation in human U2OS cells harboring wild-type LAP-Mps1 assessed as cell survival incubated for 5 days by crystal violet staining based colony formation assay; format: functional; conditions: 120 h
Method in brief: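 Cells seeded at ~1500 per 96-well on day 0; inhibitor added on day 1 over a concentration range. On day 6, fixed 10 min in 96% methanol, stained with 0.1% crystal violet, scanned and quantified. Survival relative to untreated; IC50 from dose–response curves; mean of three independent experiments. Culture in DMEM with 6% FCS.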

SMILES: CCc1cccc(CC)c1NC(=O)c1nn(C)c2c1CCc1cnc(Nc3ccc(N4CCN(C)CC4)cc3OC)nc1-2
- Activity [1]: inactive
- Activity [2]: inactive
- Activity [3]: Active
- Activity [4]: Active
- Activity [5]: inactive
- Activity [6]: 100%
- Activity [7]: Active
- inhibition [8]: Active
- Activity [9]: 100%
- Activity [10]: inactive
- Activity [11]: Active
- Activity [12]: Active
- IC50 [13]: 0.0201 µM
- inhibition [14]: Active
- Activity [15]: inactive
- Activity [16]: Active
- IC50 [17]: 0.0206 µM
- inhibition [18]: Active
- Activity [19]: Active
- inhibition [20]: inactive
- inhibition [21]: Active
- Activity [22]: inactive
- Activity [23]: Active
- IC50 [24]: 0.0246 µM
- Activity [25]: 100%
- inhibition [26]: Active
- inhibition [27]: Active
- Activity [28]: inactive
- inhibition [29]: inactive
- Activity [30]: Active
- Activity [31]: Active
- inhibition [32]: Active
- Activity [33]: 60%
- Activity [34]: Active
- inhibition [35]: Active
- Activity [36]: 100%
- IC50 [37]: 0.31 µM
- IC50 [38]: 0.252 µM
- Activity [39]: 70%
- inhibition [40]: Active
- Activity [41]: 70%
- IC50 [42]: 0.0332 µM
